Source: PubChem (Broad Institute)
GASC1 inh – inhibitors of human demethylase GASC-1 KDM4C; Q9H3R0; GST-KDM4C 2-372, H3K9me3 peptide, LANCE TR-FRET; inhibition, % at 12.5 µM; hit rate 0.15% among 96,000; AID 720574;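 active = mean replicate inhibition above about 25%, with at least 55% of replicates also reaching it, limit read from the data, passing the limit was not always enough; inconclusive = only one of those two conditions met; inactive = neither condition met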
Target sequence (Q9H3R0 2-372 limits assumed): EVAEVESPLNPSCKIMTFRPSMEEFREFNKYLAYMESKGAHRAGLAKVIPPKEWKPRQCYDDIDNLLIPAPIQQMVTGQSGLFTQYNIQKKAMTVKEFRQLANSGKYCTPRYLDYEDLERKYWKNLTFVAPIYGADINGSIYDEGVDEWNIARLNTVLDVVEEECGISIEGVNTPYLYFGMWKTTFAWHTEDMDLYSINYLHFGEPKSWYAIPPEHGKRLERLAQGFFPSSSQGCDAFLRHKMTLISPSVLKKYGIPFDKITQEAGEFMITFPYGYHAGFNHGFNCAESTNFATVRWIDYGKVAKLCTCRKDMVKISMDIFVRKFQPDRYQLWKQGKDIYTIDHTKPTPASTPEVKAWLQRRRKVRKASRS
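System – N-terminal GST-fused human GASC-1 (KDM4C) fragment, residues 2-372 · Input – enzyme final amount 10 nM · Technique – LANCE TR-FRET, Eu antibody, ULight-streptavidin, EDTA, ex 340 nm, em 618/671 nm · Medium – HEPES buffer, pH 7.5, plus ascorbate · Incubation – enzyme reaction 30 min, then detection 60 min, both room temperature · Reagent – H3K9me3 peptide with Fe(II)/2OG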
Pf Dd2 growth – P. falciparum Dd2 growth inhibition. SYBR Green, 72 h; stronger effect = lower value. activity change, % at 10 µM. hit rate 2.3% among 94,000. AID 1159554; in the data active = activity change below about -80%; inconclusive = no clear call, values can overlap the other calls
IDH1 R132H inh – IDH1 R132H (human) inhibition. hit rate 0.18% among 70,000. O75874. IDH1 R132H reductase, diaphorase/resazurin fluorescence, 60 min. inhibition, % at 10 µM; in the data active = inhibition above about 34%; inconclusive = no clear call, values can overlap the other calls; inactive = below about 11%
T cruzi growth-1 – T. cruzi proliferation inhibition; T. cruzi beta-gal in NIH3T3, GalScreen luminescence, 90 h; inhibition, % at 8.34 µM; hit rate 5.9% among 77,000; AID 624255;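 active = mean inhibition above about 93%, with at least 55% of replicates each passing it, limit read from the data, passing the limit was not always enough; inconclusive = only one of those two conditions holds; inactive = neither condition holds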
T cruzi growth-2 – blocks T. cruzi growth in NIH3T3 host cells; shares compounds with T cruzi growth-1; T. cruzi beta-gal in NIH3T3, GalScreen luminescence, 90 h; inhibition, % at 8.35 µM; hit rate 72% among 5,600; AID 651739;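 active = mean replicate inhibition above about 95% and at least 55% of replicates individually reaching it, limit read from the data; inconclusive = only one of the two criteria is met; inactive = neither criterion is met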
T cruzi growth-3 – blocks T. cruzi growth in NIH3T3 host cells. inhibition, % at 2.09 µM. AID 651740. shares compounds with T cruzi growth-1. T. cruzi beta-gal in NIH3T3, GalScreen luminescence, 90 h. hit rate 21% among 5,600;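 active = mean inhibition above about 95%, with at least 55% of replicates also reaching it, limit read from the data; inconclusive = meets just one of the two conditions; inactive = meets neither condition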
NIH3T3 tox – cytotoxicity in mouse NIH/3T3 fibroblasts | shares compounds with T cruzi growth-1 | cytotoxicity (signal decrease), % at 8.35 µM | NIH/3T3 viability, CellTiter-Glo ATP luminescence, 90 h | hit rate 14% among 5,600;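 active = mean signal decrease across replicates above about 35% based on untreated-well scatter, with enough replicates individually passing, limit read from the data; inconclusive = no rule stated though some were filed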
3T3 cytotox 2 – cytotoxicity in mouse NIH/3T3 fibroblasts | shares compounds with T cruzi growth-1 | NIH/3T3 viability, CellTiter-Glo ATP luminescence, 90 h | inhibition, % at 24.9 µM | hit rate 56% among 5,600;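 active = mean loss of cell viability signal at or above a set limit, and enough replicates individually reaching it; inconclusive = meets only the mean limit or only the replicate share; inactive = meets neither condition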
Each line names hits and unclear results; the compound was inactive in the other large screens (follow-up assays come after a bar, where shown). Only some compounds are listed: those with a hit (about 5.9% of all), similar ones and a draw of the others.

CNC[C@@H]1Oc2cc(C#CCC3CCCC3)ccc2S(=O)(=O)N([C@@H](C)CO)C[C@H]1C	T cruzi growth-1 inconclusive | T cruzi growth-2 101 | T cruzi growth-3 inactive | NIH3T3 tox inconclusive | 3T3 cytotox 2 105
CCCNC(=O)C[C@@H]1CC[C@@H]2[C@@H](COc3ccc(NS(=O)(=O)c4ccccc4C)cc3C(=O)N2C)O1	none (no result: IDH1 R132H inh)
COc1cccc(S(=O)(=O)Nc2ccc3c(c2)[C@H]2C[C@@H](CC(=O)NC4CCCCC4)O[C@H](CO)[C@H]2O3)c1	IDH1 R132H inh inconclusive (no result: GASC1 inh)
C[C@@H]1CN([C@H](C)CO)C(=O)c2cccc(NC(=O)Nc3ccc(C(F)(F)F)cc3)c2O[C@H]1CN(C)Cc1ccc(C(F)(F)F)cc1	none
COC(=O)[C@H]1[C@H](CO)[C@H]2Cn3c(ccc(/C=C/c4ccccc4)c3=O)[C@H]2N1C(=O)c1cnccn1	T cruzi growth-1 101 (no result: IDH1 R132H inh) | T cruzi growth-2 inactive | T cruzi growth-3 inactive | NIH3T3 tox inactive | 3T3 cytotox 2 40
O=S(=O)(c1ccccc1F)N1CCCCN2[C@H](C1)[C@H](c1ccc(-c3ccncc3)cc1)[C@@H]2CO	T cruzi growth-1 96.3 (no result: IDH1 R132H inh) | T cruzi growth-2 111.6 | T cruzi growth-3 inactive | NIH3T3 tox inactive | 3T3 cytotox 2 inactive
Cc1cccc(-c2ccc([C@H]3[C@H]4CN(S(=O)(=O)c5cccs5)CCCCN4[C@H]3CO)cc2)c1	T cruzi growth-1 107.2 (no result: IDH1 R132H inh) | T cruzi growth-2 102.7 | T cruzi growth-3 99.4 | NIH3T3 tox inactive | 3T3 cytotox 2 45.5
Cc1ccc(S(=O)(=O)Nc2ccc3c(c2)C(=O)N([C@H](C)CO)C[C@H](C)[C@@H](CN(C)Cc2ccc4c(c2)OCO4)OCCCC[C@@H](C)O3)cc1	none (no result: IDH1 R132H inh)
C[C@H]1CN([C@@H](C)CO)C(=O)c2cccc(NC(=O)C3CCOCC3)c2O[C@H]1CN(C)Cc1ccc(-c2ccccc2)cc1	none
CN1C(=O)c2cc(NC(=O)Cc3cccs3)ccc2OC[C@H]2O[C@H](CC(=O)N[C@H]3CCN(Cc4ccccc4)C3)CC[C@@H]21	T cruzi growth-1 104.8 (no result: Pf Dd2 growth, IDH1 R132H inh) | T cruzi growth-2 inconclusive | T cruzi growth-3 inactive | NIH3T3 tox inactive | 3T3 cytotox 2 inactive
COCC(=O)N1[C@H](C#N)[C@H](c2ccc(C#Cc3ccccc3F)cc2)[C@@H]1CO	T cruzi growth-1 102 (no result: IDH1 R132H inh) | T cruzi growth-2 103 | T cruzi growth-3 inactive | NIH3T3 tox inactive | 3T3 cytotox 2 inconclusive
Cc1ccc(S(=O)(=O)N(C)C[C@H]2OCCCC[C@@H](C)Oc3ccc(NS(=O)(=O)c4ccc(F)cc4)cc3C(=O)N([C@H](C)CO)C[C@H]2C)cc1	T cruzi growth-1 108.9 | T cruzi growth-2 102.6 | T cruzi growth-3 inconclusive | NIH3T3 tox inactive | 3T3 cytotox 2 inactive
N#C[C@@H]1[C@@H](c2ccccc2C2=CCCC2)[C@H](CO)N1C(=O)Cc1ccncc1	none (no result: IDH1 R132H inh, T cruzi growth-1)
C[C@@H]1CCCCO[C@H](CN(C)S(=O)(=O)c2ccccc2)[C@@H](C)CN([C@H](C)CO)C(=O)c2cc(NS(C)(=O)=O)ccc2O1	none
COc1cccc(NC(=O)N(C)C[C@@H]2Oc3ncc(C#Cc4ccccc4)cc3C(=O)N([C@H](C)CO)C[C@H]2C)c1	T cruzi growth-1 121.4 (no result: GASC1 inh) | T cruzi growth-2 106.5 | T cruzi growth-3 111.3 | NIH3T3 tox inactive | 3T3 cytotox 2 27.6
CC=Cc1ccc2n(c1=O)C[C@H]1[C@H](CO)[C@@H](C(=O)Nc3ccc(-c4ccccc4)cc3)N(CCC)[C@@H]21 (mixture of isomers)	T cruzi growth-1 112.4 (no result: IDH1 R132H inh) | T cruzi growth-2 inactive | T cruzi growth-3 inactive | NIH3T3 tox inactive | 3T3 cytotox 2 103.8
C[C@@H]1CN([C@@H](C)CO)C(=O)c2cc(/C=C/c3ccccc3)cnc2O[C@@H]1CN(C)Cc1ccccc1F	T cruzi growth-1 107.7 | T cruzi growth-2 113.9 | T cruzi growth-3 inactive | NIH3T3 tox inactive | 3T3 cytotox 2 55.8
C[C@@H]1CN([C@@H](C)CO)C(=O)c2cccc(NC(=O)Nc3ccc(C(F)(F)F)cc3)c2O[C@@H]1CN(C)Cc1ccc(Oc2ccccc2)cc1	T cruzi growth-1 124 (no result: GASC1 inh, IDH1 R132H inh) | T cruzi growth-2 inactive | T cruzi growth-3 111 | NIH3T3 tox 60 | 3T3 cytotox 2 105
COc1ccccc1C#Cc1ccc2c(c1)[C@@H]1[C@@H](CCN1C(=O)c1cccc(F)c1)[C@H](CO)N2	none (no result: IDH1 R132H inh, T cruzi growth-1)
